Active and inactive are the calls of the source. No cut-off for these calls is given here.
Assays:
[1] = test system: HT-29; assay: Antiproliferative activity against human HT29 cell line; assay type: functional
How it was run: (§1)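 Cells kept in RPMI 1640 with 2 mM L-glutamine and 10% fetal calf serum, 37 °C, 5% CO₂, passaged twice weekly. 5 × 10³ cells/well allowed 24 h to adhere, then exposed 72 h to compound at final 0.1 nM–100 µM (n = 8). MTT read-out: MTT 400 µg/mL for 4 h at 37 °C, formazan dissolved in DMSO/glycine buffer pH 10.5, absorbance 550 nm; GI50 derived.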

[2] = test system: MCF7; assay: Antiproliferative activity against human MCF7 cell line; assay type: functional; how it was run: as §1
[3] = test system: HCT-116; assay: Antiproliferative activity against human HCT116 cell line; assay type: functional; how it was run: as §1
[4] = test system: MDA-MB-468; assay: Antiproliferative activity against human MDA-MB-468 cell line; assay type: functional; how it was run: as §1
[5] = test system: MDA-MB-468; assay: Antiproliferative activity against human MDA-MB-468 cell line in presence of 10 nM TBDD; assay type: functional
How it was run: (§2)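 MDA-MB-468 cells, 5 × 10³/well, allowed 24 h to adhere, then co-exposed 72 h to isoflavone (final 0.1 nM–100 µM, n = 8) plus TBDD at final 10 nM (n = 4). Viability measured by MTT (400 µg/mL, 4 h, 37 °C), formazan dissolved in DMSO/glycine pH 10.5, absorbance 550 nm.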

[6] = test system: Panel NCI-60 (60 carcinoma cell lines); assay: Antiproliferative activity against human NCI60 cell line; assay type: functional
[7] = test system: MDA-MB-468; assay: Cytotoxicity against human MDA-MB-468 cell line at 3 uM in presence of TBDD; assay type: functional, cell-based; how it was run: as §2
[8] = target: T1, Cytochrome P450 1A1 (Homo sapiens, UniProt P04798); assay: Inhibition of CYP1A1 by EROD assay; assay type: ADME
T1 sequence (P04798 whole entry): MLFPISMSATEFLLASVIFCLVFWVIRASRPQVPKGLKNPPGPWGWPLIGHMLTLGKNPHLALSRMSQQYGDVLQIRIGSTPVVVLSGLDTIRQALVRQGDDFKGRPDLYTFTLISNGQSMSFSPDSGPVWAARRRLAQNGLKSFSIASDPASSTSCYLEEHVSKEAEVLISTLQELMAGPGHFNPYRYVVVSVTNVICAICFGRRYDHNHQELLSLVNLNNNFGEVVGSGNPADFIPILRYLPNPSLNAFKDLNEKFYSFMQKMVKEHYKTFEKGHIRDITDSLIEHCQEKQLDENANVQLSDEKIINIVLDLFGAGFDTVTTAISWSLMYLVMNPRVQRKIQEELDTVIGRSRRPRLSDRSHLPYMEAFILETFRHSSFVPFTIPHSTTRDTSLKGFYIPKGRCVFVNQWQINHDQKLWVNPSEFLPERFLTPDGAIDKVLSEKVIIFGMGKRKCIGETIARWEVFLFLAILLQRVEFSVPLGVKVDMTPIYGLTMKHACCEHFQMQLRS
How it was run: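 EROD fluorometric assay. Recombinant CYP1A1 microsomes (0.1 mg/mL) in 100 mM Tris-HCl pH 7.4 with 50 µM MgCl₂ and 100 µM 7-ethoxyresorufin, with compound at 1, 10 or 100 µM. Preincubated 5 min at 37 °C, started with 500 µM NADPH, run 15 min at 37 °C, stopped with ice-cold acetonitrile. Resorufin read at ex 530/em 585 nm against a standard curve; no-microsome and DMSO controls.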

[9] = test system: MDA-MB-435; assay: Antiproliferative activity against human MDA-MB-435 cell line expressing ARNT splice variant

Row | Compound | GI50 [1] [µM] | GI50 [2] [µM] | GI50 [3] [µM] | GI50 [4] [µM] | GI50 [5] [µM] | GI50 [6] [µM] | Activity [7] | IC50 [8] [µM] | GI50 [9] [µM]
1 | Cc1cc(-c2nc3cc(F)ccc3s2)ccc1N | 63 | < 0.0001 | 16 | < 0.0001 | – | – | – | – | –
2 | COc1ccc(-c2coc3c(F)c(F)ccc3c2=O)cc1OC | 31.7 | 47.2 | 26 | 21.6 | < 1 | 50 | – | – | –
3 | COc1ccc(-c2coc3cc(F)ccc3c2=O)cc1OC | 87 | 90.6 | 80.2 | 58.9 | < 1 | 50 | Active | < 100 | –
4 | COc1ccc(-c2nc3cc(F)ccc3s2)cc1OC | 2.6 | 0.008 | 5.4 | < 0.0001 | – | – | – | – | –
5 | O=c1c(-c2cccc([N+](=O)[O-])c2)coc2ccccc12 | – | – | – | – | – | 50 | – | – | –
6 | COc1ccc(-c2coc3c(F)cc(F)cc3c2=O)cc1OC | 7.2 | 46.7 | 8.1 | 6.3 | – | 50 | – | – | > 30
7 | COc1ccc(-c2coc3cc(F)c(F)cc3c2=O)cc1OC | 22.6 | 41.5 | 39.7 | 17.2 | – | 50 | – | – | > 30
8 | COc1ccc(-c2coc3ccc(F)cc3c2=O)cc1OC | 88.2 | 93.1 | 65.3 | 0.9 | < 1 | 50 | – | < 100 | > 30
9 | COc1ccc(-c2coc3c(F)cccc3c2=O)cc1OC | 88 | 75.5 | 67.8 | 41.9 | < 1 | 50 | Active | – | –
10 | COc1ccc(-c2coc3ccccc3c2=O)cc1OC | > 100 | 88.1 | > 100 | 66.5 | < 1 | 50 | – | – | –
11 | O=c1c(-c2ccc3c(c2)OCO3)coc2ccc(F)cc12 | – | 60 | – | 1.5 | 2 | 50 | – | – | –
12 | Nc1ccc(-c2coc3ccccc3c2=O)cc1 | 8.1 | 64.9 | 17.3 | 6 | – | 50 | – | – | –
13 | COc1ccc(-c2coc3ccc(F)cc3c2=O)cc1 | – | – | – | – | – | 50 | – | < 100 | –
14 | COc1ccc(-c2coc3cc(F)ccc3c2=O)cc1 | 17.6 | 43.8 | 8.5 | 9.9 | – | 50 | – | – | > 30
15 | COc1cccc(-c2coc3ccccc3c2=O)c1 | 88 | > 100 | > 100 | 29 | < 1 | 50 | – | – | –
16 | O=c1c(-c2ccc(Cl)cc2)coc2ccccc12 | – | – | – | – | – | 50 | – | – | –
17 | O=c1c(-c2ccc(Br)cc2)coc2ccccc12 | – | – | – | – | – | 50 | – | – | –
18 | Nc1ccc(-c2coc3ccc(F)cc3c2=O)cc1 | 6.1 | 8.8 | 8.5 | 4.8 | – | 50 | – | – | –
19 | Nc1ccc(-c2coc3cc(F)ccc3c2=O)cc1 | 8.6 | 7.9 | 7.2 | 6.4 | – | 50 | – | – | –
